The text below walks through data of ChEMBL document CHEMBL1122688, “Antimycotic azoles. 7. Synthesis and antifungal properties of a series of novel triazol-3-ones” (1984).

The nature of assay [1]: In vivo activity against vaginal candidoses in rats, measured as the ratio of animals cured/animals infected (C/I) at dose 0.63 mg/kg; C/I = 2/12. Format: functional.
Assay [2] relates to Aspergillus fumigatus. The experiment in a line: In vitro antifungal activity against Aspergillus fumigatus. Format: functional. The method, boiled down: (§1)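 Fungal growth-inhibition screen (Godefroi method) against dermatophytes, yeasts, moulds and other fungi. The value is the lowest concentration (µg/mL) giving total inhibition of growth, tested up to 100 µg/mL.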
Assay [3] relates to Cryptococcus neoformans. Nature of the assay: In vitro antifungal activity against Cryptococcus neoformans. Format: functional. The gist of the method: as §1
In assay [4] the test system is Saprolegnia. The experiment in a line: In vitro antifungal activity against Saprolegnia sp. Format: functional. The method, boiled down: as §1
Assay [5] in a line: In vivo activity against vaginal candidoses in rats, measured as the ratio of animals cured/animals infected (C/I) at dose 2.5 mg/kg; C/I = 20/24. The class given is functional.
The subject of assay [6] is Sporothrix schenckii. The experiment in a line: In vitro antifungal activity against Sporothrix schenck ii. The class given is functional. The gist of the method:
as §1

Assay [7] deals with Trichophyton rubrum. The experiment in a line: In vitro antifungal activity against Trichophyton rubrum. The class given is functional. The method, boiled down: as §1
Assay [8] is described as follows: In vitro antifungal activity against Mucor sp. The class given is functional. The gist of the method:
as §1

Assay [9] in a line: In vivo activity against microsporosis guinea pig, measured as the ratio of animals cured/animals infected (C/I) at dose 2.5 mg/kg; C/I = 7/12. The class given is functional.
Assay [10] is described as follows: In vivo activity against vaginal candidoses in rats, measured as the ratio of animals cured/animals infected (C/I) at dose 10 mg/kg; C/I = 5/6. The class given is functional.
For assay [11], the system named is Rattus norvegicus. The experiment in a line: In vivo activity against vaginal candidoses in rats, measured as the ratio of animals cured/animals infected (C/I) at dose 1.25 mg/kg; C/I = 12/22. The class given is functional.
In assay [12] the test system is Microsporum canis. Nature of the assay: In vitro antifungal activity against Microsporum canis. The class given is functional. The gist of the method:
as §1

A short description of assay [13]: In vivo activity against microsporosis guinea pig, measured as the ratio of animals cured/animals infected (C/I) at dose 10 mg/kg; C/I = 6/6. Format: functional.
In assay [14] the test system is Candida tropicalis. Nature of the assay: In vitro antifungal activity against Candida tropicalis. Format: functional. The gist of the method:
as §1

Assay [15] concerns Phialophora verrucosa. The experiment in a line: In vitro antifungal activity against Phialophora verrucosa. The class given is functional. The gist of the method: as §1
For assay [16], the system named is Trichophyton benhamiae. The experiment in a line: In vitro antifungal activity against Trichophyton mentagrophytes. Format: functional, Arthroderma benhamiae. The gist of the method:
as §1

The nature of assay [17]: In vivo activity against microsporosis guinea pig, measured as the ratio of animals cured/animals infected (C/I) at dose 1.25 mg/kg; C/I = 2/6. Format: functional.
The subject of assay [18] is Candida albicans. The experiment in a line: In vitro antifungal activity against Candida albicans. Format: functional. The gist of the method:
as §1

Assay [19] is described as follows: In vivo activity against microsporosis guinea pig, measured as the ratio of animals cured/animals infected (C/I) at dose 10 mg/kg; C/I = 2/2. The class given is functional.
A short description of assay [20]: In vivo activity against vaginal candidoses in rats, measured as the ratio of animals cured/animals infected (C/I) at dose 2.5 mg/kg; C/I = 2/4. Format: functional.
Assay [21] in a line: In vivo activity against microsporosis guinea pig, measured as the ratio of animals cured/animals infected (C/I) at dose 2.5 mg/kg; C/I = 0/2. Format: functional.
Assay [22] in a line: In vivo activity against vaginal candidoses in rats, measured as the ratio of animals cured/animals infected (C/I) at dose 0.63 mg/kg; C/I = 0/2. The class given is functional.
The nature of assay [23]: In vivo activity against vaginal candidoses in rats, measured as the ratio of animals cured/animals infected (C/I) at dose 2.5 mg/kg; C/I = 2/2. The class given is functional.
The nature of assay [24]: In vivo activity against vaginal candidoses in rats, measured as the ratio of animals cured/animals infected (C/I) at dose 10 mg/kg; C/I = 1/2. Format: functional.
Assay [25] can be described thus: In vivo activity against vaginal candidoses in rats, measured as the ratio of animals cured/animals infected (C/I) at dose 2.5 mg/kg; C/I = 1/2. Format: functional.
Assay [26] is described as follows: In vivo activity against microsporosis guinea pig, measured as the ratio of animals cured/animals infected (C/I) at dose 20 mg/kg; C/I = 0/2. The class given is functional.
A short description of assay [27]: In vivo activity against vaginal candidoses in rats, measured as the ratio of animals cured/animals infected (C/I) at dose 1.25 mg/kg; C/I = 7/10. The class given is functional.
Assay [28] is described as follows: In vivo activity against microsporosis guinea pig, measured as the ratio of animals cured/animals infected (C/I) at dose 2.5 mg/kg; C/I = 5/8. Format: functional.
Assay [29] is described as follows: In vivo activity against vaginal candidoses in rats, measured as the ratio of animals cured/animals infected (C/I) at dose 2.5 mg/kg; C/I = 7/10. Format: functional.
Assay [30] in a line: In vivo activity against vaginal candidoses in rats, measured as the ratio of animals cured/animals infected (C/I) at dose 0.63 mg/kg; C/I = 4/10. The class given is functional.
Assay [31] in a line: In vivo activity against microsporosis guinea pig, measured as the ratio of animals cured/animals infected (C/I) at dose 1.25 mg/kg; C/I = 3/6. The class given is functional.
Assay [32] is described as follows: In vivo activity against vaginal candidoses in rats, measured as the ratio of animals cured/animals infected (C/I) at dose 2.5 mg/kg; C/I = 9/10. Format: functional.
Assay [33] can be described thus: In vivo activity against vaginal candidoses in rats, measured as the ratio of animals cured/animals infected (C/I) at dose 0.63 mg/kg; C/I = 1/6. Format: functional.
Assay [34] is described as follows: In vivo activity against microsporosis guinea pig, measured as the ratio of animals cured/animals infected (C/I) at dose 10 mg/kg; C/I = 0/4. The class given is functional.
A short description of assay [35]: In vivo activity against vaginal candidoses in rats, measured as the ratio of animals cured/animals infected (C/I) at dose 1.25 mg/kg; C/I = 1/4. Format: functional.
The nature of assay [36]: In vivo activity against vaginal candidoses in rats, measured as the ratio of animals cured/animals infected (C/I) at dose 10 mg/kg; 173/181. Format: functional.
Assay [37] is described as follows: In vivo activity against microsporosis guinea pig, measured as the ratio of animals cured/animals infected (C/I) at dose 20 mg/kg; 30/30. Format: functional.
Assay [38] can be described thus: In vivo activity against microsporosis guinea pig, measured as the ratio of animals cured/animals infected (C/I) at dose 2.5 mg/kg;0/14. The class given is functional.
Assay [39] is described as follows: In vivo activity against vaginal candidoses in rats, measured as the ratio of animals cured/animals infected (C/I) at dose 1.25 mg/kg; 0/12. The class given is functional.
The nature of assay [40]: In vivo activity against microsporosis guinea pig, measured as the ratio of animals cured/animals infected (C/I) at dose 10 mg/kg; 4/34. Format: functional.
A short description of assay [41]: In vivo activity against vaginal candidoses in rats, measured as the ratio of animals cured/animals infected (C/I) at dose 2.5 mg/kg; 2/8. The class given is functional.

Take `CC(C)n1ncn(-c2ccc(N3CCN(c4ccc(OC[C@@H]5COC(Cn6cncn6)(c6ccc(Cl)cc6Cl)O5)cc4)CC3)cc2)c1=O` (some centres undefined): the C/I ratio in assay [1] was 0.167; in assay [5], 0.833; in [9], 0.583 (not active); in [10], 0.833; in assay [11] it was 0.545; in assay [13] it was 1. Besides, the C/I ratio in assay [17] came out at 2. In addition, the Inhibition in [2], in assay [3], in assay [4], in [6], in assay [7] and in [8] was over 100 µg/mL in each case. Further, the Inhibition in [12] is over 100 µg/mL; in assay [14], over 100 µg/mL; in assay [15] it was over 100 µg/mL; in [16], 100 µg/mL; in assay [18] it was over 100 µg/mL.

In the case of `Cc1nn(CC(C)C)c(=O)n1-c1ccc(N2CCN(c3ccc(OC[C@@H]4COC(Cn5ccnc5)(c5ccc(Cl)cc5Cl)O4)cc3)CC2)cc1` (some centres undefined), the Inhibition in assay [2] was over 100 µg/mL; in [3], 100 µg/mL; in assay [4] it was over 100 µg/mL; in [6], over 100 µg/mL; in assay [7] it was 100 µg/mL; in [8], over 100 µg/mL. Besides, the Inhibition in assay [12] is over 100 µg/mL; in [14] it was 100 µg/mL; in [15], over 100 µg/mL; in assay [16] it was 100 µg/mL; in assay [18], over 100 µg/mL. Besides, the C/I ratio in [19] was found to be 2; in assay [20], 0.5; in [21], 0.

As to `CCC(C)n1nc(C)n(-c2ccc(N3CCN(c4ccc(OC[C@@H]5COC(Cn6cncn6)(c6ccc(Cl)cc6Cl)O5)cc4)CC3)cc2)c1=O` (some centres undefined), the Inhibition in assay [2], in [3], in assay [4], in assay [6], in assay [7] and in assay [8] was over 100 µg/mL each time. Besides, the Inhibition is over 100 µg/mL in assay [12]; over 100 µg/mL in assay [14]; over 100 µg/mL in [15]; 100 µg/mL in assay [16]; 10 µg/mL in [18]. Besides, the C/I ratio in [19] amounted to 2; in assay [22], 0; in assay [23], 1; in assay [21], 0.

`Cc1nn(C)c(=O)n1-c1ccc(N2CCN(c3ccc(OC[C@@H]4COC(Cn5cncn5)(c5ccc(Cl)cc5Cl)O4)cc3)CC2)cc1` (some centres undefined): the Inhibition in assay [2], in assay [3], in assay [4], in assay [6], in assay [7] and in assay [8] was over 100 µg/mL in each case. Further, the Inhibition in assay [12], in assay [14], in [15], in [16] and in [18] was over 100 µg/mL each time. Moreover, the C/I ratio in assay [24] stood at 1; in assay [25] it was 1; in assay [26] it was 0.

As to `CC(C)Cn1ncn(-c2ccc(N3CCN(c4ccc(OC[C@@H]5COC(Cn6cncn6)(c6ccc(Cl)cc6Cl)O5)cc4)CC3)cc2)c1=O` (some centres undefined), the C/I ratio in [27] stood at 0.7; in assay [28], 0.625; in [19], 2; in assay [29] it was 0.7; in [30], 0.4; in assay [31], 0.5. Besides, the Inhibition in assay [2] is over 100 µg/mL; in assay [3], 100 µg/mL; in [4], over 100 µg/mL; in assay [6] it was over 100 µg/mL; in assay [7], 10 µg/mL; in [8], over 100 µg/mL. Besides, the Inhibition in assay [12] is over 100 µg/mL; in [14], 10 µg/mL; in assay [15] it was over 100 µg/mL; in assay [16], 10 µg/mL; in assay [18], 100 µg/mL.

On to `CCn1nc(C)n(-c2ccc(N3CCN(c4ccc(OC[C@@H]5COC(Cn6cncn6)(c6ccc(Cl)cc6Cl)O5)cc4)CC3)cc2)c1=O` (some centres undefined), for which the C/I ratio in [32] is reported as 9; in assay [33], 1; in assay [34] it was 0; in assay [35], 1. The Inhibition in assay [2], in [3], in assay [4], in assay [6], in assay [7] and in assay [8] was over 100 µg/mL throughout. The Inhibition in [12], in assay [14], in assay [15], in assay [16] and in assay [18] was over 100 µg/mL each time.

Consider `CC(=O)N1CCN(c2ccc(OCC3COC(Cn4ccnc4)(c4ccc(Cl)cc4Cl)O3)cc2)CC1` (centres undefined) [KETOCONAZOLE], for which the C/I ratio in assay [36] was 0.956; in assay [37], 1; in [38] it was 0; in [39] it was 0; in assay [40], 0.118; in assay [41], 0.25.
